Source: ChEMBL document CHEMBL1155764, “Cytotoxicity of Rhamnosylanthraquinones and Rhamnosylanthrones from Rhamnus nepalensis” (J Nat Prod, 2001)

system: Mus musculus; experiment: Toxicity in mouse P388 cells xenografted CDF1 mouse assessed as survival time at 2.5 mg/kg, ip; format: organism-based; design: dose 2.5 mg/kg, route intraperitoneal; settings: in vivo
Method in brief: (§1)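 Two CDF1 mice per dose received P388 leukaemia cells intravenously, then a single intraperitoneal injection of the compound at 10, 5 or 2.5 mg/kg. The read-out was survival time in days after injection, compared with the average survival of the grafted mice.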

Q: Which Survival does the source give for `CC(=O)O[C@@H]1[C@@H](O)[C@H](C)O[C@@H](Oc2cc(O)c3c(c2)Cc2cc(C)cc(O)c2C3=O)[C@@H]1OC(C)=O` [PRINOIDIN] here?
A: Its Survival is 7 days.

system: Mus musculus; experiment: Toxicity in mouse P388 cells xenografted CDF1 mouse assessed as survival time at 5 mg/kg, ip; format: organism-based; design: dose 5 mg/kg, route intraperitoneal; settings: in vivo; method in brief: as §1

Q: How did the Survival turn out when `CC(=O)O[C@@H]1[C@@H](O)[C@H](C)O[C@@H](Oc2cc(O)c3c(c2)Cc2cc(C)cc(O)c2C3=O)[C@@H]1OC(C)=O` [PRINOIDIN] was run?
A: The Survival was 4 days.

system: KB; experiment: Cytotoxicity against human KB cells; format: functional, cell-based; settings: Homo sapiens, KB; read-out: IC50

Q: How did the IC50 turn out when `CC(=O)O[C@@H]1[C@@H](O)[C@H](C)O[C@@H](Oc2cc(O)c3c(c2)[C@H]([C@H]2c4cc(C)cc(O)c4C(=O)c4c(O)cc(O)cc42)c2cc(C)cc(O)c2C3=O)[C@@H]1OC(C)=O` was run?
A: Its IC50 is 1300 nM.

Q: How did the IC50 turn out when `CC(=O)O[C@@H]1[C@@H](O)[C@H](C)O[C@@H](Oc2cc(O)c3c(c2)[C@H]([C@@H]2c4cc(C)cc(O)c4C(=O)c4c(O)cc(O[C@@H]5O[C@@H](C)[C@H](O)[C@@H](OC(C)=O)[C@H]5OC(C)=O)cc42)c2cc(C)cc(O)c2C3=O)[C@@H]1OC(C)=O` was run?
A: The IC50 was 2500 nM.

Q: `CC(=O)O[C@@H]1[C@@H](O)[C@H](C)O[C@@H](Oc2cc(O)c3c(c2)[C@@H]([C@H]2c4cc(C)cc(O)c4C(=O)c4c(O)cc(O)cc42)c2cc(C)cc(O)c2C3=O)[C@@H]1OC(C)=O` was tested. Which IC50 did it give?
A: Its IC50 is 800 nM.

Q: Which IC50 does the source give for `CC(=O)O[C@@H]1[C@@H](O)[C@H](C)O[C@@H](Oc2cc(O)c3c(c2)[C@H]([C@H]2c4cc(C)cc(O)c4C(=O)c4c(O)cc(O[C@@H]5O[C@@H](C)[C@H](O)[C@@H](OC(C)=O)[C@H]5OC(C)=O)cc42)c2cc(C)cc(O)c2C3=O)[C@@H]1OC(C)=O` here?
A: Its IC50 is 900 nM.

Q: How did the IC50 turn out when `Cc1cc(O)c2c(c1)[C@@H]([C@H]1c3cccc(O)c3C(=O)c3c(O)cc(C)cc31)c1cc(O)cc(O)c1C2=O` was run?
A: The IC50 was 1800 nM.

Q: For `Cc1cc(O)c2c(c1)[C@H]([C@@H]1c3cc(C)cc(O)c3C(=O)c3c(O)cc(O)cc31)c1cccc(O)c1C2=O`, which IC50 is on record?
A: Its IC50 is 3400 nM.

Q: With `Cc1cc(O)c2c(c1)[C@H]([C@H]1c3cccc(O)c3C(=O)c3c(O)cc(C)cc31)c1cccc(O)c1C2=O` as the compound, how does the IC50 read?
A: Its IC50 is 200 nM.

Q: `CC(=O)O[C@@H]1[C@@H](O)[C@H](C)O[C@@H](Oc2cc(O)c3c(c2)C(=O)c2cc(C)cc(O)c2C3=O)[C@@H]1OC(C)=O` was tested. Which IC50 did it give?
A: Its IC50 is 1900 nM.

Q: How did the IC50 turn out when `Cc1cc(O)c2c(c1)[C@H]([C@H]1c3cc(C)cc(O)c3C(=O)c3c(O)cc(O)cc31)c1cc(O)cc(O)c1C2=O` was run?
A: The IC50 was 2500 nM.

Q: With `CC(=O)O[C@@H]1[C@@H](OC(C)=O)[C@H](Oc2cc(O)c3c(c2)C(C(C)=O)c2cc(C)cc(O)c2C3=O)O[C@@H](C)[C@H]1OC(C)=O` (some centres not stated) as the compound, how does the IC50 read?
A: The IC50 was 70 nM.

Q: `CC(=O)O[C@@H]1[C@@H](O)[C@H](C)O[C@@H](Oc2cc(O)c3c(c2)[C@H]([C@H]2c4cc(C)cc(O)c4C(=O)c4c(O)cc(O[C@@H]5O[C@@H](C)[C@H](OC(C)=O)[C@@H](O)[C@H]5OC(C)=O)cc42)c2cc(C)cc(O)c2C3=O)[C@@H]1OC(C)=O` was tested. Which IC50 did it give?
A: The IC50 was 800 nM.

Q: `CC(=O)O[C@@H]1[C@@H](O)[C@H](C)O[C@@H](Oc2cc(O)c3c(c2)[C@H]([C@@H]2c4cc(C)cc(O)c4C(=O)c4c(O)cc(O[C@@H]5O[C@@H](C)[C@H](OC(C)=O)[C@@H](O)[C@H]5OC(C)=O)cc42)c2cc(C)cc(O)c2C3=O)[C@@H]1OC(C)=O` was tested. Which IC50 did it give?
A: Its IC50 is 1200 nM.

Q: `CC(=O)O[C@@H]1[C@@H](O)[C@H](C)O[C@@H](Oc2cc(O)c3c(c2)[C@@H]([C@@H]2c4cc(C)cc(O)c4C(=O)c4c(O)cc(O[C@@H]5O[C@@H](C)[C@H](OC(C)=O)[C@@H](O)[C@H]5OC(C)=O)cc42)c2cc(C)cc(O)c2C3=O)[C@@H]1OC(C)=O` was tested. Which IC50 did it give?
A: The IC50 was 1000 nM.

Q: For `CC(=O)O[C@@H]1[C@@H](O)[C@H](C)O[C@@H](Oc2cc(O)c3c(c2)[C@@H]([C@@H]2c4cc(C)cc(O)c4C(=O)c4c(O)cc(O)cc42)c2cc(C)cc(O)c2C3=O)[C@@H]1OC(C)=O`, which IC50 is on record?
A: Its IC50 is 3300 nM.

Q: For `CC(=O)O[C@@H]1[C@@H](O)[C@H](C)O[C@@H](Oc2cc(O)c3c(c2)[C@H]([C@@H]2c4cc(C)cc(O)c4C(=O)c4c(O)cc(O)cc42)c2cc(C)cc(O)c2C3=O)[C@@H]1OC(C)=O`, which IC50 is on record?
A: Its IC50 is 4500 nM.

Q: `Cc1cc(O)c2c(c1)[C@H]([C@@H]1c3cccc(O)c3C(=O)c3c(O)cc(C)cc31)c1cccc(O)c1C2=O` was tested. Which IC50 did it give?
A: The IC50 was 1200 nM.

Q: For `Cc1cc(O)c2c(c1)[C@H]([C@H]1c3cc(C)cc(O)c3C(=O)c3c(O)cc(O)cc31)c1cccc(O)c1C2=O`, which IC50 is on record?
A: Its IC50 is 1400 nM.

Q: How did the IC50 turn out when `Cc1cc(O)c2c(c1)[C@@H]([C@H]1c3cc(C)cc(O)c3C(=O)c3c(O)cc(O)cc31)c1cc(O)cc(O)c1C2=O` was run?
A: The IC50 was 1100 nM.

Q: With `Cc1cc(O)c2c(c1)[C@@H]([C@H]1c3cc(C)cc(O)c3C(=O)c3c(O)cc(O)cc31)c1cccc(O)c1C2=O` as the compound, how does the IC50 read?
A: Its IC50 is 1200 nM.

Q: How did the IC50 turn out when `COc1cccc2c1C(=O)c1c(O)c3c(c(O)c1C2=O)C[C@@](O)(C(=O)CO)C[C@@H]3O[C@H]1C[C@H](N)[C@H](O)[C@H](C)O1` [DOXORUBICIN] was run?
A: The IC50 was 200 nM.

Q: For `Cc1cc(O)c2c(c1)Cc1cc(O)cc(O)c1C2=O` [EMODIN ANTHRONE], which IC50 is on record?
A: Its IC50 is 3900 nM.

Q: For `CC(=O)O[C@@H]1[C@@H](O)[C@H](C)O[C@@H](Oc2cc(O)c3c(c2)Cc2cc(C)cc(O)c2C3=O)[C@@H]1OC(C)=O` [PRINOIDIN], which IC50 is on record?
A: Its IC50 is 45 nM.

same assay, conditions: kb

Q: With `CC(=O)O[C@H]1[C@H](Oc2cc(O)c3c(c2)C(=O)c2cc(C)cc(O)c2C3=O)O[C@@H](C)[C@H](O)[C@H]1O` as the compound, how does the IC50 read?
A: Its IC50 is “Not Active”.

Q: For `CC(=O)O[C@@H]1[C@@H](OC(C)=O)[C@H](C)O[C@@H](Oc2cc(O)c3c(c2)C(=O)c2cc(C)cc(O)c2C3=O)[C@@H]1OC(C)=O`, which IC50 is on record?
A: Its IC50 is “Not Active”.

Q: `CC(=O)O[C@@H]1[C@@H](O)[C@H](C)O[C@@H](Oc2cc(O)c3c(c2)C(=O)c2cc(C)cc(O)c2C3=O)[C@@H]1O` was tested. Which IC50 did it give?
A: The IC50 was “Not Active”.

Q: Which IC50 does the source give for `Cc1cc(O)c2c(c1)C(=O)c1cccc(O)c1C2=O` [CHRYSOPHANOL] here?
A: Its IC50 is “Not Active”.

Q: How did the IC50 turn out when `Cc1cc(O)c2c(c1)C(=O)c1cc(O)cc(O)c1C2=O` [EMODIN] was run?
A: The IC50 was “Not Active”.

Q: `CC(=O)Oc1cc(C)cc2c1C(=O)c1c(OC(C)=O)cc(O[C@@H]3O[C@@H](C)[C@H](OC(C)=O)[C@@H](OC(C)=O)[C@H]3OC(C)=O)cc1C2=O` [FRANGULIN A PERACETATE] was tested. Which IC50 did it give?
A: The IC50 was “Not Active”.

Q: Which IC50 does the source give for `COc1cc(O)c2c(c1)C(=O)c1cc(C)cc(O)c1C2=O` [PHYSCION] here?
A: The IC50 was “Not Active”.

system: Mus musculus; experiment: Toxicity in mouse P388 cells xenografted CDF1 mouse assessed as survival time at 10 mg/kg, ip; format: organism-based; design: dose 10 mg/kg, route intraperitoneal; settings: in vivo; method in brief: as §1

Q: For `CC(=O)O[C@@H]1[C@@H](O)[C@H](C)O[C@@H](Oc2cc(O)c3c(c2)Cc2cc(C)cc(O)c2C3=O)[C@@H]1OC(C)=O` [PRINOIDIN], which Survival is on record?
A: Its Survival is 2 days.
